SUMO1-SIM PPI: alters human SUMO1 binding to SIM partners | P63165 | SUMO1 binding to a labelled peptide, TR-FRET, 1 h | inhibition, % at 20 µM | actives 0.33% (n = 360,000) | AID 602429; in the data active means inhibition above about 37%
LMPTP block: blocks human LMPTP phosphatase; recombinant LMPTP-A, OMFP fluorogenic substrate, fluorescence intensity; inhibition, % at 20 µM; actives 0.22% (n = 360,000);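 active means compounds that cut the enzyme signal by at least half of the control window in the single-dose screen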;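 further: plate controls were DMSO wells with enzyme plus substrate for no effect and substrate without enzyme for full effect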
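Assay system: LMPTP-A, protein tyrosine phosphatase of low molecular weight / Medium: pH 6.0 Bis-Tris buffer with DTT and Triton X-100 / Schedule: 50 min enzyme reaction at room temperature, protected from light / Measured by: endpoint fluorescence intensity from OMFP dephosphorylation / Read-out basis: % inhibition relative to no-enzyme and uninhibited control wells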
Casp6 inh: caspase-6 (human) enzyme inhibition; AID 686996; P55212; actives 0.53% (n = 350,000); purified caspase-6, Z-VEID-R110 cleavage fluorescence; inhibition, % at 12.5 µM;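 active means mean inhibition across replicates at least about 35%, with every replicate also reaching that limit, limit read from the data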;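 further: 0% = median of neutral control wells and 100% = no fluorescence left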
DNMT1 block: blocks human DNA methyltransferase DNMT1 | P26358 | DNMT1 molecular beacon, Hinp1I cleavage, fluorescence | inhibition (reported as % activation of signal), % at 10 µM | actives 0.83% (n = 360,000) | AID 588458; in the data active means inhibition above about 50%
Target sequence (P26358 504-1616 limits assumed): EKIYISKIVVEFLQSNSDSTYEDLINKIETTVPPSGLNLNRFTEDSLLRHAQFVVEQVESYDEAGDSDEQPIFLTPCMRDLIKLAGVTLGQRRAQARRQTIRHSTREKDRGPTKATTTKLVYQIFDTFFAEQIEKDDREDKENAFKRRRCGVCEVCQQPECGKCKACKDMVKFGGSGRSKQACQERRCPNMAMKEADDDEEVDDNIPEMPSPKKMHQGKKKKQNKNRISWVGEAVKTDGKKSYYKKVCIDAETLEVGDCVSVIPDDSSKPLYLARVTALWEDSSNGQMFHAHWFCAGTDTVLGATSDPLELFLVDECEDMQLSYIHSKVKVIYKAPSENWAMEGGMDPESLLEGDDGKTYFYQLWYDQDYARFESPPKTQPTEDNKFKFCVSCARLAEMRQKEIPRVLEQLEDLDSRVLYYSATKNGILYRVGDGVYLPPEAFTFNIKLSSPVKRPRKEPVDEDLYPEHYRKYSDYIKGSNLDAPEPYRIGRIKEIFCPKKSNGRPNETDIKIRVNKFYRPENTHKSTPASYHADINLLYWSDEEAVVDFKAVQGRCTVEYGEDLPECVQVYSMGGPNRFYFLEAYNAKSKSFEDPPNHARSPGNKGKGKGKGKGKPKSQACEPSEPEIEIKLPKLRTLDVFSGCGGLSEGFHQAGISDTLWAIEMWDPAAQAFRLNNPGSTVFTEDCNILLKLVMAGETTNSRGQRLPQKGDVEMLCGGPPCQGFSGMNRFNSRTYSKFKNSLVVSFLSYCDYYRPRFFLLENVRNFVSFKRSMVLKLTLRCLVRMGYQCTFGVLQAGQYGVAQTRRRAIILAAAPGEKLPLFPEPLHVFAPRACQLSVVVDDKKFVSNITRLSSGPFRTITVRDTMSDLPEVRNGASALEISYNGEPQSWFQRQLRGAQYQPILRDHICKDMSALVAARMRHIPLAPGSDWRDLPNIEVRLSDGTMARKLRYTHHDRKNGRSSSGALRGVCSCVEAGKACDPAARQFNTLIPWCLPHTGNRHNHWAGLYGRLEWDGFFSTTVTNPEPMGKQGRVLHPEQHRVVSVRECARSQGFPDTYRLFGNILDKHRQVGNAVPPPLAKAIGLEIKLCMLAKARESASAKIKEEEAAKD
Scp-1 inhibitor: inhibitors of human Scp-1 phosphatase | actives 0.88% (n = 340,000) | Q9GZU7 | AID 493091 | Recombinant Scp1, phosphopeptide, malachite green phosphate absorbance | inhibition, % at 20 µM;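 active means inhibition above about 50% at 20 µM, limit read from the data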;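 further: plate controls were DMSO wells with enzyme for no effect and wells lacking enzyme for full effect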
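Test system – truncated SCP-1 phosphatase (76-261aa) · Reagent – Phosphorylated 17-residue peptide substrate · Incubation – 45 min room-temperature reaction, 5 min colour, 30 min stabiliser · Detection – colorimetric phosphate reagent with accelerator and stabiliser, absorbance at 630 nm · Measure – % inhibition at 20 µM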
STEP block: inhibitors of human striatal-enriched phosphatase STEP | P54829 | recombinant STEP, OMFP fluorogenic substrate, fluorescence | inhibition, % at 20 µM | actives 0.25% (n = 360,000) | AID 588621;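 active means inhibition at 20 µM, scaled per plate between control wells, above about 37%, limit read from the data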;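 further: 0% = DMSO with enzyme and substrate and 100% = substrate only without enzyme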
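Also added – OMFP at 25 µM · Test system – STEP tyrosine phosphatase · Technique – FITC-channel fluorescence of OMFP product · Schedule – 20 min at room temperature, dark · Evaluation – control-normalized % inhibition with plate pattern correction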
Scp-1 conf: Scp-1 (human) inhibition, single-dose confirmed; shares compounds with Scp-1 inhibitor; recombinant SCP-1 catalytic domain, phosphate release, malachite green absorbance; inhibition, % at 20 µM; actives 61% (n = 2,500); AID 540281;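 further: plate controls were DMSO with enzyme for no effect and buffer wells lacking enzyme for full effect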
Scp-1 MG ctr: colorimetric interference in Scp-1 counter-screen. Colorimetric interference counterscreen, malachite green absorbance 630 nm. AID 540313. shares compounds with Scp-1 inhibitor. 2,500 tested, under 10 active. apparent inhibition (interference), % at 20 µM;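 further: compounds added after enzyme reaction finished so only phosphate colour detection is probed; plate controls were DMSO wells with completed Scp-1 reaction for no effect and substrate wells lacking enzyme for full effect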
Scp1 DSF: validation of human Scp-1 inhibitors by thermal shift binding; actives 25% (n = 1,500); AID 540329; shares compounds with Scp-1 inhibitor; thermal shift relative to vanadate control, % at 40 µM; Recombinant SCP1, Sypro Orange thermal shift Tm;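 active means substances whose mean melting-temperature shift, as a percentage of the reference inhibitor's shift, reaches about 5.3%, limit read from the data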;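 further: 0% = Tm of DMSO wells and 100% = Tm with sodium orthovanadate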
DNMT1 interf DR: beacon fluorescence artifact, dose response counter-screen; shares compounds with DNMT1 block; molecular beacon fluorescence, spectral interference counter-screen; IC50, µM; 200 tested, under 10 active; call rule not given here
DNMT1 confirm: DNMT1 inhibition confirmation, single concentration; shares compounds with DNMT1 block; DNMT1 molecular beacon HinP1I cleavage, fluorescence; inhibition, % at 10 µM; actives 8% (n = 2,300);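 active means average inhibition of at least 30% in the single-concentration confirmation test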
Beacon interf: shows spectral interference in the DNMT1 beacon assay. shares compounds with DNMT1 block. DNMT1 molecular beacon spectral interference counterscreen, fluorescence 485/520. activation (fluorescence interference), % at 10 µM. actives 1% (n = 2,300). AID 602387;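 active means activation of at least 30% at 10 µM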;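 further: DNMT1 catalytic domain with a HinP1I cleavage step and a FAM/dabcyl DNA beacon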
The depositor's hits bear a star; . = no result shown. A selection: hits, their analogues and other compounds. The true share with any hit is near 1.7%.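 How the source made its calls, unless noted: active means inhibition of at least 30% at 20 µM; inactive means the rest.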

SMILES | SUMO1-SIM PPI | LMPTP block | Casp6 inh | DNMT1 block | Scp-1 inhibitor | STEP block | Scp-1 conf | Scp-1 MG ctr | Scp1 DSF | DNMT1 confirm | Beacon interf | others
COc1ccc(/C=N/NC(=O)c2cccc([N+](=O)[O-])c2)cc1OC(=O)c1ccccc1 | -5 | 3 | . | -10 | -3 | 0 | . | . | . | . | .
O=Cc1ccc2oc3nc4n(c(=O)c3c(=O)c2c1)CCCS4 | 25 | 45 | . | 94* | 80* | 5 | 67* | -11 | -4 | -4 | -1
NC(=O)C(CC(=O)O)NC(=O)[C@@H]1CCOc2c(I)cc([N+](=O)[O-])cc2C(=O)N[C@@H](CCC(=O)O)C(=O)N[C@@H](CO)C(=O)N1 (stereo not given in full) | . | . | . | . | 29 | . | . | . | . | . | .
CCCn1nnnc1SCC(=O)NCc1ccc2c(c1)OCO2 | 2 | -1 | . | -1 | -4 | 3 | . | . | . | . | .
Cc1cc(C)c(C(=O)NC2CC(C)(C)Cc3c2cnn3-c2cccc(F)c2)[nH]1 (stereo not given) | 3 | 1 | -5 | -1 | -2 | 2 | . | . | . | . | .
CC(CS(=O)(=O)c1ccc2c(c1)NC(=O)CS2)C(=O)NCc1ccccc1Cl (stereo not given) | 90* | 2 | . | 93* | 76* | 5 | 81* | 6 | 4 | 17 | 4
CCCC1CC(CSC(=N)N)OC1=O (stereo not given) | -2 | -3 | . | 1 | -2 | 3 | . | . | . | . | .
C[C@H](CO)N1C[C@H](C)[C@@H](CN(C)C(=O)CCCN(C)C)OCc2cn(nn2)CCCC1=O | 4 | -6 | -2 | 0 | . | -1 | . | . | . | . | .
O=C(NC1CCCCC1)c1ccc(Cn2cc(Br)cn2)o1 | -2 | -1 | . | 2 | -7 | 0 | . | . | . | . | .
Cn1c(=O)c(C(=O)CN2CC(=O)Nc3ccccc32)c(N)n(Cc2ccccc2)c1=O | 2 | 0 | -7 | 2 | -7 | 0 | -7 | -11 | . | . | .
Cc1ccc(S(=O)(=O)Nc2ccc3c(c2)CC(=O)N([C@H](C)CO)C[C@@H](C)[C@H](CN(C)CC2CC2)O3)cc1 | . | . | -4 | . | . | . | . | . | . | . | .
CCS(=O)(=O)C1=NN2C(=N)/C(=C\c3ccc(OC(=O)c4ccco4)c(OC)c3)C(=O)N=C2S1 | 3 | -1 | 12 | 4 | 11 | 2 | . | . | . | . | .
C[C@@H]1CN([C@@H](C)CO)C(=O)c2cc(C#CC3(O)CCCC3)cnc2O[C@@H]1CN(C)S(=O)(=O)c1ccc(F)cc1 | . | . | 0 | . | . | . | . | . | . | . | .
Cc1ccc(N=Nc2ccc(O)c(/C=N\NC(=O)c3ccc(N)cc3)c2)cc1C | 2 | 41 | . | 81* | 95* | 38 | 74* | -11 | -1 | 1 | 1
CCc1ccc(OCC(=O)N/N=C\c2ccco2)c([N+](=O)[O-])c1 | -10 | 10 | 4 | 81* | 80* | 7 | 47* | -20 | 2 | 8 | 6
Cc1ccc(C(=O)OCC(=O)c2ccc(CC(=O)N3CCOCC3)s2)c(C)c1 | -3 | 10 | 22 | 55* | 72* | 6 | 78* | -5 | 6.7* | 9 | 2
NS(=O)(=O)c1ccc(NC(=O)c2ccc(-c3ccccc3)cc2)cc1 | -3 | 42 | 0 | 73* | 60* | 24 | 66* | -11 | 14* | 6 | -4
CCn1c(CC(=O)Nc2ccccc2F)nnc1SCC(=O)N1CCOCC1 | 2 | -1 | 1 | 2 | -13 | 3 | . | . | . | . | .
Cc1nc(SCC(=O)NCc2ccco2)c2c(C)c(C)sc2n1 | -1 | -1 | . | 0 | -1 | 3 | . | . | . | . | .
CSc1ccc(NC(=O)CSc2nc3[nH]c(=O)cc(O)c3s2)cc1 | 12 | 48 | 1 | 52* | 71* | 10 | 40* | -21 | 14* | 2 | -2
COc1cccc(C(=O)N/N=C(\C)c2ccc(NC(=O)Cc3ccccc3)cc2)c1OC | -2 | -2 | 3 | 2 | -8 | -2 | . | . | . | . | .
O=c1c2ccccc2nc2sc(Nc3ccc(F)cc3)nn12 | -61 | 4 | -3 | 50 | 92* | 37 | 74* | -17 | -10 | 2 | -1
O=C(CCS(=O)(=O)c1ccc(Br)cc1)NCc1ccco1 | 26 | 2 | . | 57* | 75* | 35 | 67* | -15 | -4 | 5 | 6
N#C/C(=N/Nc1ccc(OC(F)(F)F)cc1)C(N)=S | -16 | 4 | 5 | -6 | -16 | 1 | . | . | . | . | .
COc1ccc(/C=C/C(=O)NC(C)CCc2ccccc2)cc1OC (stereo not given) | -5 | -1 | . | -2 | -3 | 0 | . | . | . | . | .
O=C(N/N=C/C=C\c1ccccc1[N+](=O)[O-])c1cc(-c2ccc3ccccc3c2)n[nH]1 | -1 | 42 | -3 | 68* | 96* | 30 | 86* | -4 | 2 | 4 | -4
O=[N+]([O-])c1cc(/C=N/N2CCN(C3c4ccccc4-c4ccccc43)CC2)ccc1Cl | -3 | 1 | . | 6 | 7 | -2 | . | . | . | . | .
O=C(N/N=C/c1ccc(O)c(Br)c1)c1cc2c(ccc3ccccc32)o1 | -1 | -1 | 4 | -4 | 1 | -2 | . | . | . | . | .

Screens (PubChem)
